Laboratory results taken from ChEMBL document CHEMBL1121938, “Hypocholesterolemic and antiaggregatory properties of 2-hydroxytetronic acid redox analogues an their relationship to clofibric acid” (1982).

How the values were obtained:
Rattus norvegicus [1] = assay: Effect of compound on liver TG levels in male Dawley rats at the dose of 0.4 mmol/kg; assay type: functional; design: unit: g/100 g wet liver
Method in brief: (§1)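 Male Sprague-Dawley rats (180-210 g) were kept on a high-cholesterol diet for 1 week before and throughout treatment. Groups of n = 6 received drug in 0.25% methylcellulose orally twice daily for 14 days, or vehicle. After a 16-18 h fast, livers were excised at day +14 and homogenized in 0.1 M Tris-HCl pH 7.2 with 1.15% KCl. Lipids were extracted from 25% w/v homogenate and reported as g/100 g wet liver ± SD; groups compared by ANOVA and Duncan's test.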

Rattus norvegicus [2] = assay: Effect of compound was measured on serum total triglycerides in male Dawley rats at the dose of 0.4 mmol/kg (day-1).; assay type: functional, organism-based
Method in brief: (§2)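 Serum triglycerides were measured with an enzymatic triglyceride reagent on a bichromatic analyzer. Rats were male Sprague-Dawley (180-210 g) fed a high-cholesterol diet, n = 6 per group, dosed orally twice daily for 14 days in 0.25% methylcellulose or vehicle. They were fasted 16-18 h before blood collection on days -1, +4, +7, +10 (orbital plexus, light ether) and +14 (aorta). Analysis was repeated-measures ANOVA with Duncan's test.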

Rattus norvegicus [3] = assay: Effect of compound was measured on serum total triglycerides in male Dawley rats at the dose of 0.4 mmol/kg (day+4).; assay type: functional, organism-based; method in brief: as §2
[4] = Effect of compound was measured on serum heparin-MnCl2 precipated ipoprotein Dawley rats at 0.4 mmol/kg dose(day-1).; assay type: functional
Method in brief: (§3)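 Cholesterol-fed male Sprague-Dawley rats, n = 6 per group, given compound or 0.25% methylcellulose orally twice daily for 14 days, and fasted 16-18 h before each bleed (days -1, +4, +7, +10, +14). Heparin-MnCl2 precipitable lipoprotein cholesterol was taken as serum total cholesterol minus α-lipoprotein cholesterol. It is reported as a ratio to α-LP cholesterol ± SD. Analysis was ANOVA with repeated measures and Duncan's test.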

Rattus norvegicus [5] = assay: Effect of compound was measured on serum alpha-lipoprotein in male Dawley rats at the dose of 0.4 mmol/kg (day-1).; assay type: functional, organism-based
Method in brief: (§4)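 Male Sprague-Dawley rats (180-210 g) fed a high-cholesterol diet for 1 week before and throughout dosing. Groups of n = 6 were dosed orally twice daily for 14 days in 0.25% methylcellulose, with vehicle controls. Rats were fasted 16-18 h before orbital bleeds on days -1, +4, +7 and +10, and by aortic exsanguination on day +14. Serum α-lipoprotein cholesterol was measured by polyanionic precipitation, in mg/dL ± SD.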

Rattus norvegicus [6] = assay: Effect of compound was measured on serum total cholesterol in male Dawley rats at the dose of 0.4 mmol/kg (day+14).; assay type: functional, organism-based
Method in brief: (§5)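 Serum total cholesterol was measured enzymatically on a bichromatic analyzer. Serum was separated after clotting on ice (2000g, 10 min), held at 4 °C and assayed within 48 h. Rats were male Sprague-Dawley on a high-cholesterol diet, n = 6, dosed orally twice daily for 14 days in 0.25% methylcellulose (1.0 mL/100 g). They were fasted 16-18 h before each bleed. Results are in mg/dL ± SD.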

[7] = Effect of compound was measured on serum heparin-MnCl2 precipated ipoprotein Dawley rats at 0.4 mmol/kg dose(day+7).; assay type: functional; method in brief: as §3
[8] = Effect of compound was measured on serum heparin-MnCl2 precipated ipoprotein Dawley rats at 0.4 mmol/kg dose(day+4).; assay type: functional; method in brief: as §3
[9] = Effect of compound was measured on serum heparin-MnCl2 precipated ipoprotein Dawley rats at 0.4 mmol/kg dose(day+14).; assay type: functional; method in brief: as §3
Rattus norvegicus [10] = assay: Effect of compound was measured on serum total cholesterol in male Dawley rats at the dose of 0.4 mmol/kg (day+4).; assay type: functional, organism-based; method in brief: as §5
Rattus norvegicus [11] = assay: Effect of compound was measured on serum total cholesterol in male Dawley rats at the dose of 0.4 mmol/kg (day-1).; assay type: functional, organism-based; method in brief: as §5
Rattus norvegicus [12] = assay: Effect of compound was measured on serum total triglycerides in male Dawley rats at the dose of 0.4 mmol/kg (day+10).; assay type: functional, organism-based; method in brief: as §2
Rattus norvegicus [13] = assay: Effect of compound on liver CH levels in male Dawley rats at the dose of 0.4 mmol/kg; assay type: functional; design: unit: g/100 g wet liver; method in brief: as §1
Rattus norvegicus [14] = assay: Effect of compound was measured on serum alpha-lipoprotein in male Dawley rats at the dose of 0.4 mmol/kg (day+10).; assay type: functional, organism-based; method in brief: as §4
[15] = Effect of compound on liver to body weight ratio in male Dawley rats at the dose of 0.4 mmol/kg; assay type: functional
Method in brief: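 Male Sprague-Dawley rats (180-210 g) were kept on a cholesterol-rich diet and dosed orally twice daily for 14 days in 0.25% methylcellulose; vehicle controls received the same; n = 6 per group. After a 16-18 h fast, rats were exsanguinated at day +14. Livers were removed, rinsed in ice-cold buffer, blotted and weighed, and related to body weight. Data were analysed by repeated-measures ANOVA with Duncan's multiple range test.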

Rattus norvegicus [16] = assay: Effect of compound was measured on serum total cholesterol in male Dawley rats at the dose of 0.4 mmol/kg (day+7).; assay type: functional, organism-based; method in brief: as §5
Rattus norvegicus [17] = assay: Effect of compound was measured on serum alpha-lipoprotein in male Dawley rats at the dose of 0.4 mmol/kg (day14).; assay type: functional, organism-based; method in brief: as §4
Rattus norvegicus [18] = assay: Effect of compound was measured on serum alpha-lipoprotein in male Dawley rats at the dose of 0.4 mmol/kg (day+4).; assay type: functional, organism-based; method in brief: as §4
[19] = Effect of compound was measured on serum heparin-MnCl2 precipated ipoprotein Dawley rats at 0.4 mmol/kg dose(day+10).; assay type: functional; method in brief: as §3
Rattus norvegicus [20] = assay: Effect of compound was measured on serum total cholesterol in male Dawley rats at the dose of 0.4 mmol/kg (day+10).; assay type: functional, organism-based; method in brief: as §5
Rattus norvegicus [21] = assay: Effect of compound was measured on serum total triglycerides in male Dawley rats at the dose of 0.4 mmol/kg (day+14).; assay type: functional, organism-based; method in brief: as §2
Rattus norvegicus [22] = assay: Effect of compound was measured on serum total triglycerides in male Dawley rats at the dose of 0.4 mmol/kg (day+7).; assay type: functional, organism-based; method in brief: as §2
Rattus norvegicus [23] = assay: Effect of compound was measured on serum alpha-lipoprotein in male Dawley rats at the dose of 0.4 mmol/kg (day+7).; assay type: functional, organism-based; method in brief: as §4

Row | SMILES | Liver TG (Rattus norvegicus [1]) | Serum total triglycerides (Rattus norvegicus [2]) [mg/dL] | Serum total triglycerides (Rattus norvegicus [3]) [mg/dL] | Ratio [4] | alpha-lipoprotein cholesterol (Rattus norvegicus [5]) [mg/dL] | serum total cholesterol (Rattus norvegicus [6]) [mg/dL] | Ratio [7] | Ratio [8] | Ratio [9] | serum total cholesterol (Rattus norvegicus [10]) [mg/dL] | serum total cholesterol (Rattus norvegicus [11]) [mg/dL] | Serum total triglycerides (Rattus norvegicus [12]) [mg/dL] | Liver CH levels (Rattus norvegicus [13]) | alpha-lipoprotein cholesterol (Rattus norvegicus [14]) [mg/dL] | Ratio [15] | serum total cholesterol (Rattus norvegicus [16]) [mg/dL] | alpha-lipoprotein cholesterol (Rattus norvegicus [17]) [mg/dL] | alpha-lipoprotein cholesterol (Rattus norvegicus [18]) [mg/dL] | Ratio [19] | serum total cholesterol (Rattus norvegicus [20]) [mg/dL] | other results
1 | CCOC(=O)C(C)(C)Oc1ccc(Cl)cc1 [CLOFIBRATE] | 1.84 | 266 | 141 | 3.81 | 44.4 | 302 | 3.12 | 2.54 | 4.76 | 127 | 202 | 196 | 3.58 | 51.7 | 6.2 | 209 | 55 | 38.5 | 4.89 | 316 | Serum total triglycerides (Rattus norvegicus [21]): 155 mg/dL; Serum total triglycerides (Rattus norvegicus [22]): 169 mg/dL; alpha-lipoprotein cholesterol (Rattus norvegicus [23]): 52.7 mg/dL
2 | O=C1OC(c2ccc(Cl)cc2)C(=O)C1=O (stereo unspecified) | 3.76 | 268 | 198 | 5.76 | 40.3 | 217 | 12.6 | 5.63 | 5.75 | 205 | 250 | 151 | 4.9 | 29 | 4 | 377 | 34.2 | 32 | 11.9 | 356 | Serum total triglycerides (Rattus norvegicus [21]): 105 mg/dL; Serum total triglycerides (Rattus norvegicus [22]): 164 mg/dL; alpha-lipoprotein cholesterol (Rattus norvegicus [23]): 30.5 mg/dL
